pIC50, pKi: −log10 of the molar value.
Assays:
[1] = biological target: T1, Gamma-aminobutyric acid receptor subunit alpha-5/beta-2/gamma-2 (Homo sapiens, UniProt P18507+P31644+P47870); experiment: Antagonist activity at human alpha5beta2gamma2 GABAA receptor expressed in HEK cells by FMP assay; format: cell-based; details: for IC50: read-out: pIC50 (converted)
T1 sequence (P47870 whole entry): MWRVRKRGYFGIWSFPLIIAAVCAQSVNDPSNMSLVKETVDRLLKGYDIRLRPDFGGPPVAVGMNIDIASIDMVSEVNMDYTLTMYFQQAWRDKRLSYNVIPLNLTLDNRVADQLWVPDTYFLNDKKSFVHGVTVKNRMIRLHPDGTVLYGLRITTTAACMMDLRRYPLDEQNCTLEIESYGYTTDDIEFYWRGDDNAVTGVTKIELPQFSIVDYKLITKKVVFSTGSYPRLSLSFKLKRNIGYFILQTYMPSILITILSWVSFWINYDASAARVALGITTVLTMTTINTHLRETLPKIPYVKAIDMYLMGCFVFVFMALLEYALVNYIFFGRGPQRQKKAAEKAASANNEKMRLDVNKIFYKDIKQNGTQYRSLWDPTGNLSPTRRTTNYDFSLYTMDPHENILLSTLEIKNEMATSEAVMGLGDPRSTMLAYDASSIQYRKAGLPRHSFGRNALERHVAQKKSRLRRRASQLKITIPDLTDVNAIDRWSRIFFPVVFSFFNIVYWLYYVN
T1 sequence (P18507 whole entry): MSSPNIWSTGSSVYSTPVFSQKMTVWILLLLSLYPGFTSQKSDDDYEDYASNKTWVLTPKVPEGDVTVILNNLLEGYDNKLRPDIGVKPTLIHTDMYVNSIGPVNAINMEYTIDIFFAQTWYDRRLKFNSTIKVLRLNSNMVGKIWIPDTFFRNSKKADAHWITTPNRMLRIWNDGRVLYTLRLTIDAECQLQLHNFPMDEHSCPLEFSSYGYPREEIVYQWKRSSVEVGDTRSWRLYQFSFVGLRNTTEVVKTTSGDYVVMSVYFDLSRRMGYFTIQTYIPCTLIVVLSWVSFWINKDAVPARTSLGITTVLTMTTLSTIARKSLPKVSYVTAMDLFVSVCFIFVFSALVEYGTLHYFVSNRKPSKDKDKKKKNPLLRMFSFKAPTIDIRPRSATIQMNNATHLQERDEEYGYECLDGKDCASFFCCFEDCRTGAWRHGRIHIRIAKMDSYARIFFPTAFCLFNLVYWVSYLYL
T1 sequence (P31644 whole entry): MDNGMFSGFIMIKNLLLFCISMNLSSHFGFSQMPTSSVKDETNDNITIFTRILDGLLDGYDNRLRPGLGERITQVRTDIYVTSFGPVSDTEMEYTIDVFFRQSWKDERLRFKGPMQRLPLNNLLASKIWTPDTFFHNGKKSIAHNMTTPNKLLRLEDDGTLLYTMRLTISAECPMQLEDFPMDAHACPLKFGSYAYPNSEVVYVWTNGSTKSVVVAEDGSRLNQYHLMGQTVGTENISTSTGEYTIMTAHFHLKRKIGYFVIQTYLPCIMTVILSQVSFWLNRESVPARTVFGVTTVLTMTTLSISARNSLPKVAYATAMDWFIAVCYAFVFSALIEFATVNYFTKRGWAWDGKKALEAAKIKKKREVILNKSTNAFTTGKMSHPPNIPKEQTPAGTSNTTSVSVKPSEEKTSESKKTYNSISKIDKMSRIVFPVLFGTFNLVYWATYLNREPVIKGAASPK
In short: (§1)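 Human αβγ2 receptors in HEK293 cells: α1β2γ2 stably expressed, other αβγ2 subtypes transiently transfected into HEK293 Flp-In background cells (α:β:γ 1:1:2). FLIPR membrane potential assay with ΔRFU baseline to peak/plateau and GABA EC80 as agonist. IC50 from a four-parameter fit, at least three independent experiments.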

[2] = biological target: T2, GABA-A receptor; alpha-1/beta-2/gamma-2 (Homo sapiens, UniProt P14867+P18507+P47870); experiment: Antagonist activity at human alpha1beta2gamma2 GABAA receptor expressed in HEK by FMP assay; format: cell-based; details: for IC50: read-out: pIC50 (converted); in short: as §1
T2 sequence (P14867 whole entry): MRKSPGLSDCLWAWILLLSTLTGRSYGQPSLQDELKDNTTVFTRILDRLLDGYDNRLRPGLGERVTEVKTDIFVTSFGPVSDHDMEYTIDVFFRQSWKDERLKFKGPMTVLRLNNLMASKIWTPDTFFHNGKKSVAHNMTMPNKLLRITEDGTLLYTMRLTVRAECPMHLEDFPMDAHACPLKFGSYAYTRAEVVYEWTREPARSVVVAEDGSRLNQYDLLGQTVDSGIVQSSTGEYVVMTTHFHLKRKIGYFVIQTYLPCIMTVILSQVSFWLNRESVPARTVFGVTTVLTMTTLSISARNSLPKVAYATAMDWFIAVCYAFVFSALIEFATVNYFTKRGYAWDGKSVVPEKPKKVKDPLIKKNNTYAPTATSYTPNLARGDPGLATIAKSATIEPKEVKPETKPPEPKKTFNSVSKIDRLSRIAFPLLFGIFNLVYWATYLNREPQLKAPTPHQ
T2 sequence (P47870 whole entry): T1 sequence (P47870 whole entry)
T2 sequence (P18507 whole entry): T1 sequence (P18507 whole entry)

[3] = biological target: T3, GABA A receptor alpha-3/beta-2/gamma-2 (Homo sapiens, UniProt P18507+P34903+P47870); experiment: Antagonist activity at human alpha3beta2gamma2 GABAA receptor expressed in HEKcells by FMP assay; format: cell-based, HEK; details: for IC50: read-out: pIC50 (converted); in short: as §1
T3 sequence (P47870 whole entry): T1 sequence (P47870 whole entry)
T3 sequence (P18507 whole entry): T1 sequence (P18507 whole entry)
T3 sequence (P34903 whole entry): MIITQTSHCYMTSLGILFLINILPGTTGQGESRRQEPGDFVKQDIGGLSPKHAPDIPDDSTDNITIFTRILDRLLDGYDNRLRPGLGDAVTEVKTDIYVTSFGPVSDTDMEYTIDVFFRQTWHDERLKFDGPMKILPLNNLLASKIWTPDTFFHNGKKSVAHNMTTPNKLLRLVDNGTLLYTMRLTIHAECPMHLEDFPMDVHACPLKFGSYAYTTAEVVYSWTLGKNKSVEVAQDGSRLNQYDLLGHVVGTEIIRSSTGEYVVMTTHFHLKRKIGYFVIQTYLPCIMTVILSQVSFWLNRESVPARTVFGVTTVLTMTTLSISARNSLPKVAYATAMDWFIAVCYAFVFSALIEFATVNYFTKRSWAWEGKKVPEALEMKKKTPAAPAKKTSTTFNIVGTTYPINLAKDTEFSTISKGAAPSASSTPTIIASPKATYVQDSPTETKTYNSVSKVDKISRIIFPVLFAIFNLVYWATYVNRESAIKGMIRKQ

[4] = biological target: GABA-A receptor; anion channel; experiment: Displacement of [3H]-muscimol from rat cortical synaptic membrane GABAA receptor assessed as inhibition constant by microscint-scintillation method; format: cell membranes, Cortex
In short: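 Rat cortical synaptic membranes, washed repeatedly in 50 mM Tris-HCl pH 7.4, 70–80 μg protein. Incubated at 0 °C with 5 nM [3H]-muscimol (final) and a range of test concentrations, then filtered and counted by scintillation. Nonspecific binding defined with 1.0 mM GABA. IC50 converted to Ki by Cheng–Prusoff, triplicate, three independent experiments.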

[5] = biological target: T1, Gamma-aminobutyric acid receptor subunit alpha-5/beta-2/gamma-2; experiment: Antagonist activity at human alpha5beta2gamma2 GABAA receptor expressed in HEK293 cells by FMP assay; format: cell-based; details: for IC50: read-out: pIC50 (converted); in short: as §1

With `O=C(Nc1cccc(C(=O)N2CCC3(CCNCC3)CC2)c1)c1cccs1` the pIC50 [1] was 7.29, the IC50 [1] was 51.3 nM and the pIC50 [2] was 6.10. The IC50 [2] was 794 nM, the pIC50 [3] was 7.10 and the IC50 [3] was 79.4 nM.
For `Cc1ccc(C(=O)N2CCC3(CCNCC3)CC2)cc1`, the pKi [4] was 6.28, the pIC50 [5] was 5.82 and the IC50 [5] was 1450 nM.
In the case of `CC(=O)Nc1cccc(C(=O)N2CCC3(CCNCC3)CC2)c1`, the pIC50 [1] was 6.23, the IC50 [1] was 589 nM and the pIC50 [2] was 5.30. It also gave an IC50 [2] of 5010 nM, a pIC50 [3] of 6.54 and an IC50 [3] of 288 nM.
Molecule `Cc1cccc(C(=O)N2CCC3(CCNCC3)CC2)c1` has a pKi [4] of 6.74, a pIC50 [5] of 6.27 and an IC50 [5] of 537 nM.

— ChEMBL document CHEMBL5096209, “Structure-Activity Studies of 3,9-Diazaspiro[5.5]undecane-Based γ-Aminobutyric Acid Type A Receptor Antagonists with Immunomodulatory Effect” (J Med Chem, 2021)
